ChEMBL document CHEMBL1148489, “Synthesis and structure-activity relationships of 1-arylmethyl-5-aryl-6-methyluracils as potent gonadotropin-releasing hormone receptor antagonists” (J Med Chem, 2004)
Blank lines part the entries; values can stand above or below the compound they belong to.

Key:
[1] = target: T1, Gonadotropin-releasing hormone receptor (Homo sapiens, UniProt P30968); test: Binding affinity evaluated by the ability to inhibit des-Gly10[125I]Tyr5,D-Leu6,NMeLeu7,Pro9-NEt]- Gonadotropin-releasing hormone binding to cloned human Gonadotropin-releasing hormone receptor expressed in HEK293 cells; type: cell-based
T1 sequence (P30968 whole entry): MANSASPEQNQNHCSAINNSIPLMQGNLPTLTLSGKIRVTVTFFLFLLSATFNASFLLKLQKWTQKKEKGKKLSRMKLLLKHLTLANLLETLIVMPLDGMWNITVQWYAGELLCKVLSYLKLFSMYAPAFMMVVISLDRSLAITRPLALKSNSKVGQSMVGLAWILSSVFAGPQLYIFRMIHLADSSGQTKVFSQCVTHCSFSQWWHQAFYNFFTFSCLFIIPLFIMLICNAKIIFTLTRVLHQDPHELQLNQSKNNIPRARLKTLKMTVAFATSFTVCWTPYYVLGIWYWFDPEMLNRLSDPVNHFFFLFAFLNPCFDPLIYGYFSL

[2] = target: T2, Gonadotropin-releasing hormone receptor (Rattus norvegicus, UniProt P30969); test: In vivo inhibition of rat Gonadotropin-releasing hormone receptor; type: organism-based
T2 sequence (P30969 whole entry): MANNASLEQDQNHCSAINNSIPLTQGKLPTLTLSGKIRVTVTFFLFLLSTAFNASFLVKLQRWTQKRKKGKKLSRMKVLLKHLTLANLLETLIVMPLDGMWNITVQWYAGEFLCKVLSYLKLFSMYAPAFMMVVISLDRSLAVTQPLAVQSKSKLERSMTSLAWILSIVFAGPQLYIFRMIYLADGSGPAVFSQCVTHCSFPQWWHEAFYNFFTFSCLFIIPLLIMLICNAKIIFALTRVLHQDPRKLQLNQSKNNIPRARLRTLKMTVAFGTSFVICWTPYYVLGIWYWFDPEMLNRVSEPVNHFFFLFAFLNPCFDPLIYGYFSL

[3] = target: T1, Gonadotropin-releasing hormone receptor; test: In vitro inhibition of [Ca2+] influx in RBL cells expressing Gonadotropin-releasing hormone receptor; type: functional, cell-based
Outline: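 RBL cells stably expressing full-length human GnRH receptor, attached overnight and loaded with 2 μM Fluo-4 for 1 h at 37 °C. Cells washed, then preincubated 1 min with increasing compound before 5 nM GnRH stimulation. Ca2+ flux read as fluorescence on FLIPR; IC50 derived.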

[4] = Oral bioavailability in mouse; type: ADME, organism-based; conditions: in vivo
Outline: (§1)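 Terminal blood at preset times, composite sampling, plus hepatic portal vein samples under isoflurane. Plasma flash-frozen; LLOQ 5 ng/mL. Parameters from a noncompartmental model.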

[5] = Clearance value was determined; type: ADME, organism-based; conditions: mouse, in vivo; outline: as §1
Mus musculus = test: AUC value was determined after oral administration; type: ADME, organism-based, Plasma; conditions: in vivo; outline: as §1
[6] = Half life was determined; type: ADME, organism-based; conditions: mouse, in vivo; outline: as §1
[7] = target: T2, Gonadotropin-releasing hormone receptor; test: In vivo inhibition of rat Gonadotropin releasing hormone receptor; type: organism-based

Ki [1]: 110 nM
SMILES: Cc1c(-c2ccc(C(C)C)cc2)c(=O)n(CCN(C)CCc2ccccn2)c(=O)n1Cc1c(F)cccc1F

Ki [1]: 4800 nM
SMILES: COc1ccc(-c2c(C)n(Cc3c(F)cccc3F)c(=O)n(CCN(C)CCc3ccccn3)c2=O)cc1OC

Ki [2]: 4900 nM
IC50 [3]: 27 nM
Ki [1]: 15 nM
SMILES: CCc1ccc(CN[C@@H](C)Cn2c(=O)c(-c3cccc(OC)c3F)c(C)n(Cc3c(F)cccc3F)c2=O)o1

Ki [1]: 120 nM
SMILES: CSc1ccc(-c2c(C)n(Cc3c(F)cccc3F)c(=O)n(CCN(C)CCc3ccccn3)c2=O)cc1

Ki [1]: 370 nM
SMILES: Cc1c(-c2cccc(Cl)c2)c(=O)n(CCN(C)CCc2ccccn2)c(=O)n1Cc1c(F)cccc1F

bioavailability [4]: 2.2%
clearance [5]: 70.7 mL/min/kg
AUC (Mus musculus): 57 ng·h/mL
half-life [6]: 36 min
SMILES: COc1cccc(-c2c(C)n(Cc3c(F)cccc3F)c(=O)n(C[C@H](C)NC3CCCC3)c2=O)c1F

Ki [1]: 10800 nM
SMILES: COc1cc(-c2c(C)n(Cc3c(F)cccc3F)c(=O)n(CCN(C)CCc3ccccn3)c2=O)cc(OC)c1OC

Ki [1]: 460 nM
SMILES: Cc1c(-c2ccc3ccccc3c2)c(=O)n(CCN(C)CCc2ccccn2)c(=O)n1Cc1c(F)cccc1F

Ki [1]: 170 nM
SMILES: Cc1c(-c2ccc3oc4ccccc4c3c2)c(=O)n(CCN(C)CCc2ccccn2)c(=O)n1Cc1c(F)cccc1F

Ki [1]: 1500 nM
SMILES: COCc1cccc(-c2c(C)n(Cc3c(F)cccc3F)c(=O)n(CCN(C)CCc3ccccn3)c2=O)c1

Ki [1]: 220 nM
SMILES: Cc1ccc(-c2c(C)n(Cc3c(F)cccc3F)c(=O)n(CCN(C)CCc3ccccn3)c2=O)cc1

Ki [1]: 340 nM
SMILES: C=Cc1ccc(-c2c(C)n(Cc3c(F)cccc3F)c(=O)n(CCN(C)CCc3ccccn3)c2=O)cc1

Ki [2]: 25000 nM
IC50 [3]: 38 nM
Ki [1]: 25 nM
SMILES: COc1cccc(-c2c(C)n(Cc3c(F)cccc3F)c(=O)n(C[C@H](C)NCc3ccccc3)c2=O)c1F

Ki [1]: 470 nM
SMILES: Cc1c(-c2ccc3c(c2)OC(F)(F)O3)c(=O)n(CCN(C)CCc2ccccn2)c(=O)n1Cc1c(F)cccc1F

bioavailability [4]: 1.6%
clearance [5]: 120 mL/min/kg
AUC (Mus musculus): 23 ng·h/mL
half-life [6]: 24 min
SMILES: COc1cccc(-c2c(C)n(Cc3c(F)cccc3F)c(=O)n(CCN(C)CCc3ccccn3)c2=O)c1

Ki [1]: 240 nM
SMILES: Cc1c(-c2cccc(C(C)C)c2)c(=O)n(CCN(C)CCc2ccccn2)c(=O)n1Cc1c(F)cccc1F

Ki [1]: 81 nM
SMILES: Cc1c(-c2ccccc2F)c(=O)n(CCN(C)CCc2ccccn2)c(=O)n1Cc1c(F)cccc1F

bioavailability [4]: 8.2%
clearance [5]: 129 mL/min/kg
AUC (Mus musculus): 110 ng·h/mL
half-life [6]: 54 min
SMILES: CCC(CC)N[C@@H](C)Cn1c(=O)c(-c2cccc(OC)c2F)c(C)n(Cc2c(F)cccc2F)c1=O

Ki [7]: 10000 nM
IC50 [3]: 6.1 nM
bioavailability [4]: 6%
Ki [1]: 13 nM
clearance [5]: 97.3 mL/min/kg
AUC (Mus musculus): 104 ng·h/mL
half-life [6]: 78 min
SMILES: COc1cccc(-c2c(C)n(Cc3c(F)cccc3F)c(=O)n(C[C@@H](C)NCc3nccs3)c2=O)c1F

Ki [1]: 680 nM
SMILES: CCOc1ccc(-c2c(C)n(Cc3c(F)cccc3F)c(=O)n(CCN(C)CCc3ccccn3)c2=O)cc1

Ki [1]: 7 nM
SMILES: COc1cccc(-c2c(C)n(Cc3c(F)cccc3F)c(=O)n([C@H](C)CNCc3ccccc3C)c2=O)c1F

Ki [2]: 3200 nM
IC50 [3]: 4 nM
Ki [1]: 4 nM
SMILES: COc1cccc(-c2c(C)n(Cc3c(F)cccc3F)c(=O)n(C[C@H](C)NCc3sccc3C)c2=O)c1F

Ki [1]: 3 nM
SMILES: COc1cccc(-c2c(C)n(Cc3c(F)cccc3F)c(=O)n(CCN(C)CCc3ccccn3)c2=O)c1F

Ki [1]: 1200 nM
SMILES: Cc1c(-c2cccc(F)c2)c(=O)n(CCN(C)CCc2ccccn2)c(=O)n1Cc1c(F)cccc1F

Ki [1]: 1400 nM
SMILES: COCc1ccc(-c2c(C)n(Cc3c(F)cccc3F)c(=O)n(CCN(C)CCc3ccccn3)c2=O)cc1
